Results collected from several papers.
Target: STE20/SPS1-related proline-alanine-rich protein kinase (STK39, Homo sapiens, UniProt Q9UEW8)

| Structure (SMILES) | observed | mode | method | concentration | quantity | value |
| --- | --- | --- | --- | --- | --- | --- |
| O=c1nc(-c2ccccn2)sc2ccccc12 | binding | – | competition with immobilised ligand | 1 µM | remaining binding | 100% |
| CC(C)(C)c1nc2c(s1)c1nc(N)ncc1c1ccc(NS(=O)(=O)c3c(F)cccc3F)c(F)c12 | enzyme activity | inhibitor | radiometric | 1 µM | remaining activity | 92% |
| Cc1sc(C(=O)NC2COC2)cc1-n1cc(NC(=O)Nc2c(F)cccc2Cl)cn1 | enzyme activity | inhibitor | – | 10 µM | remaining activity | 64.5% |
| O=C1Nc2ccc(Cl)cc2C1=Cc1cc(Cl)c(O)c(Cl)c1 | cell-free assay | – | – | 0.5 µM | remaining signal | 97% |
| O=C(Nc1cnn(-c2csc(C(=O)NC3COC3)c2)c1)Nc1ccccc1Cl | enzyme activity | inhibitor | – | 5 µM | remaining activity | 87.5% |
| O=C(Nc1ccc(Oc2ccc(F)cc2)cc1)N1CCc2ncccc2[C@H]1c1ccc(F)cc1 | cell-free assay | – | competition with immobilised ligand | 1 µM | remaining binding | 82% |
| Cn1cnc(Br)c1C1=CN(c2ncnc3[nH]cnc23)CCS1 | enzyme activity | inhibitor | radiometric | 2 µM | inhibition | 86.6% |
| COc1ccc(COc2ccc(Cc3cnc(N)nc3N)cc2OC)cc1 | cell-free assay | – | – | 0.5 µM | remaining signal | 87.6% |
| CS(=O)(=O)N1CCCC(NC(=O)[C@H](CCC2CCCCC2)NC(=O)c2ccc(CNc3ncnc4c3nnn4-c3ccccc3)cc2)C1 (stereo partly drawn) | cell-free assay | – | competition with immobilised ligand | 0.1 µM | remaining binding | 100% |
| Cn1cncc1C1=CN(c2ncnc3[nH]cnc23)CCS1 | enzyme activity | inhibitor | radiometric | 2 µM | inhibition | 87.3% |
| Cc1c(NC(=O)c2cc(C(N)=O)nc3cc(F)ccc23)c(C(F)(F)F)nn1Cc1ccc(C(C)(C)C)cc1 | cell-free assay | – | competition with immobilised ligand | 1 µM | remaining binding | 100% |
| O=C1NC(=O)c2cc(Nc3ccc(F)cc3)c(Nc3ccc(F)cc3)cc21 | cell-free assay | – | – | 0.5 µM | remaining signal | 89.2% |
